Rows were chosen to be rich in hits. Some 1.5% of all compounds tested hit in one or more screens of this group.
Rpn11 inh: inhibitors of human proteasome Rpn11. O00487. human 26S proteasome, Ub4-pepOG fluorescence polarization; 20S core pre-blocked with epoxomicin. calls only at 20 µM. actives 0.59% (n = 360,000);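 active = inhibition at 20 µM, scaled to each plate's controls, above about 33%, limit read from the data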
TPT1 inh: C. albicans TPT1 enzyme inhibition | recombinant caTPT1, FP RNA substrate dephosphorylation | inhibition, % at 5 µM | actives 0.81% (n = 300,000);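 active = inhibition above the mean of all tested compounds plus 3 SD, set per screening campaign, cut at about 24% in these data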
HNF4A DNA FP: change in binding of human HNF4 alpha to DNA | HNF4a-FITC DNA binding, fluorescence polarization, 1 h | activity change, % at 10 µM | actives 0.3% (n = 360,000) | AID 1224865; in the data active = activity change above about 30%, passing the limit was not always enough
Target sequence (P41235 whole entry, looked up): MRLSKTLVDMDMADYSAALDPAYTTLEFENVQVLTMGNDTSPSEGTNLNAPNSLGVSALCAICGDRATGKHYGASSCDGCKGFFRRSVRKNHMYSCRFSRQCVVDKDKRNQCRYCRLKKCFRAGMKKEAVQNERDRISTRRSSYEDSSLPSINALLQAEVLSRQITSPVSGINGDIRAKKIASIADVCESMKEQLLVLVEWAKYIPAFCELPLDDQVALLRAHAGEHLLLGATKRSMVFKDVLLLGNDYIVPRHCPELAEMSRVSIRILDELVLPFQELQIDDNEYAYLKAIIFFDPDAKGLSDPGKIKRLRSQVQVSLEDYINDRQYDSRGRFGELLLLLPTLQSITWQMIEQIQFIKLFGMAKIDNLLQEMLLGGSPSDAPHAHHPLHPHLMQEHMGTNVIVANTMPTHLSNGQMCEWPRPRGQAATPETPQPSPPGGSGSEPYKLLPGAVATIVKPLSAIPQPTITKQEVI
CSN inh: inhibitors of human CSN-mediated cullin deneddylation. Q92905. Purified CSN, SCF-Nedd8-OG deneddylation, fluorescence polarization. inhibition, % at 12.5 µM. actives 0.38% (n = 360,000). AID 651999;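 active = pattern-corrected inhibition above about 35%, with an unprinted fluorescence ratio check between 0.5 and 1.5, limit read from the data, passing the limit was not always enough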
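assay system = purified human Csn5 enzyme expressed in HEK293T cells | amount = 0.24 nM enzyme | buffer or medium = Tris/NaCl/DTT buffer, pH 7.5 | reagent = 10 nM SCFSkp2-Nedd8OG | compound = one concentration, 12.5 µM, 0.25% DMSO | times = 90 min reaction at room temperature | signal = FP | read-out basis = % inhibition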
TPT1 inh confirm: confirmation of Candida albicans TPT1 inhibitors | shares compounds with TPT1 inh | recombinant caTPT1, fluorescence polarization, RNase T1 coupled | inhibition, % at 5 µM | actives 74% (n = 2,400) | AID 2149;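 active = inhibition above the primary screen limit, the mean inhibition of all tested compounds plus 3 SD, cut at about 25% in these data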
RNase T1 counter: counter-screen for TPT1 inhibitors: inhibitors of Aspergillus oryzae RNase T1; shares compounds with TPT1 inh; RNase T1 cleavage, fluorescence polarization, 1536-well; inhibition, % at 5 µM; actives 83% (n = 2,400); AID 2153;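 active = inhibition above the solvent-only control well mean plus 3 SD, limit set per screening run, cut at about 23% in these data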;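 note: inhibitors block cleavage so intact labeled substrate keeps polarization high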
A number is an active result; i = inactive; nt = no result given; + = active, no number.

SMILES	Rpn11 inh	TPT1 inh	HNF4A DNA FP	CSN inh	TPT1 inh confirm	RNase T1 counter
COCCn1c(SCC(=O)NC(=O)NCc2ccccc2)nc2ccccc2c1=O	i	nt	i	i	nt	nt
Cc1cc(/C=C2/SC(=S)N(c3cccc(C(F)(F)F)c3)C2=O)c(C)n1-c1cccnc1	i	87.7	63.6	52.9	91.6	98.9
Cc1ccc(NC(=O)c2sc3nc4c(c(-c5ccco5)c3c2N)CCC4)cc1	i	i	i	i	nt	nt
COc1ccc(C(=O)Nc2cc(C(C)=O)c(/C=C/N(C)C)oc2=O)cc1	nt	114.1	116.8	52.2	125.4	129.7
CN1CCC(N2CCN(C3CN(C4CCCCC4)S(=O)(=O)C3)CC2)CC1 (centres undefined)	i	nt	i	i	nt	nt
N#C/C(=C\c1coc2ccc(O)cc2c1=O)C(=O)Nc1nc2ccccc2s1	nt	28.4	i	i	92.8	89.5
CCCCc1c(-c2ccc(F)cc2)ncn1CCc1ccccc1OC	nt	nt	i	i	nt	nt
C/C(=N\NS(=O)(=O)c1ccc([N+](=O)[O-])cc1)c1ccc2c(c1)OCO2	i	nt	i	i	nt	nt
N#Cc1ccc(-c2ccco2)nc1SCC(=O)c1ccc(Cl)cc1	+	99	i	i	62	67
Cc1ccccc1NC(=O)c1c(C)[nH]c(=S)c(C#N)c1-c1ccc(Cl)cc1	i	30	i	i	i	22
C[C@H](CO)N1C[C@H](C)[C@H](CN(C)C(=O)Nc2ccc(C(C)(C)C)cc2)OCc2cnnn2CCCC1=O	i	nt	i	i	nt	nt
Cn1cc([N+](=O)[O-])c(C(=O)NCC(=O)O)n1	i	i	i	i	nt	nt
Cc1cc(C)c(S(=O)(=O)Nc2cc(SCC(=O)O)c(O)c3ccccc23)cc1C	nt	i	nt	nt	nt	nt
Cc1ccc2c(c1)N/C(=C(\C=C(/Cl)[N+](=O)[O-])[N+](=O)[O-])N2	nt	25.0	nt	nt	i	32.5
O=C(CCN1C(=O)/C(=C/c2cccs2)SC1=S)Nc1ccccn1	nt	32.5	33.3	i	31.0	42.3
COc1ncnc2c1ncn2CCCNCc1ccco1	i	nt	i	i	nt	nt
Cc1cc2nc(/C=C/c3cccnc3)[nH]c2cc1C	i	nt	i	i	nt	nt
O=C1OC(/C=C/c2ccccc2)=NC/1=C\c1cccnc1	i	i	i	i	nt	nt
COC(=O)c1cnc(N)s1	i	nt	i	i	nt	nt
COc1ccccc1C1C([N+](=O)[O-])=CC([N+](=O)[O-])=CN1C (centres undefined)	i	42.2	i	i	51.5	60.8
COc1ccccc1N/C=C/c1onc(C)c1[N+](=O)[O-]	i	112.5	69.2	i	96.5	105.0
Nc1c(C(=O)Nc2ccc(Br)cc2)sc2nc(-c3ccco3)ccc12	i	24.5	i	i	35.3	44.3
CN1CCN(C(c2ccc(C(F)(F)F)cc2)c2cc(Cl)c3cccnc3c2O)CC1 (centres undefined)	nt	i	nt	nt	nt	nt
CC(C)NC(=O)/C(C#N)=C\c1ccc(N(C)C)o1	nt	153	i	i	177	170
Nc1cc(=O)n(Cc2ccco2)c(=S)[nH]1	i	nt	i	i	nt	nt
SMILES	Rpn11 inh	TPT1 inh	HNF4A DNA FP	CSN inh	TPT1 inh confirm	RNase T1 counter
COc1ccc(C(=O)N2CCN(c3cccc(Cl)c3)CC2)cc1	i	i	i	i	nt	nt
COC(=O)c1sc2nc(CSc3nc4ccc(C)cc4[nH]3)[nH]c(=O)c2c1C	nt	38.2	i	i	33.4	44.6
COc1ccc(/C=C2/CC/C(=C\c3ccc(OC)c(OC)c3OC)C2=O)c(OC)c1OC	i	24	i	i	36	43
Cc1ccc(N(C)S(=O)(=O)c2cccc(C(=O)NCC(c3ccco3)N3CCCC3)c2)cc1 (centres undefined)	i	nt	i	i	nt	nt
CCN(CC)C1=CC2=CC(=C(C#N)C#N)CCC2CC1 (centres undefined)	nt	32.2	i	i	i	37.1
CCCCCCCC(=O)C(C)C(=O)N(C)[C@H](Cc1ccc(OC)cc1)C(=O)N(C)[C@H](C(N)=O)C(C)C (some centres undefined)	i	nt	i	i	nt	nt
Nc1c(C(=O)c2ccccc2)sc2snc(SCC(=O)c3ccccc3)c12	i	101.6	i	i	71.1	77.3
O=C(/C=C/c1ccc2ccccc2n1)c1cc(Br)ccc1O	nt	43	i	i	i	23

High-throughput results deposited in PubChem BioAssay by several laboratories.
